Experimental data: ChEMBL document CHEMBL3525897, “Metabolism and quantification of [(18)F]DPA-714, a new TSPO positron emission tomography radioligand” (Drug Metab Dispos, 2013)

How the values were obtained:
Liver microsome [1] = test: Drug level in Sprague-Dawley rat liver microsomes treated with DPA-714 after 15 to 60 mins by LC-MS/MS analysis
[2] = Retention time of the compound by LC-MS analysis; assay type: physicochemical
Procedure, shortened: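 Separation of DPA-714 and its metabolites by LC-MS on reverse-phase Atlantis C18 column (2.1x150 mm) with electrospray ionization.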

[3] = Retention time in baboon plasma treated with [18F]DPA-714 by radio-HPLC analysis; assay type: ADME, cell-free; conditions: papio anubis
Procedure, shortened: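 Isoflurane-anaesthetized baboons, 6 PET experiments. Arterial femoral plasma sampled 0-120 min and centrifuged at 4°C, then deproteinated with acetonitrile; pellet radioactivity counted and treated as metabolite. Supernatant run on radio-HPLC (C18 preparative, 0.1% TFA water/acetonitrile 20-80% over 10 min, 5 mL/min). Counts decay-corrected to injection. Parent fraction as % total; data fitted to two exponentials; mean ± sd.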

Liver microsome [4] = test: Drug metabolism in Sprague-Dawley rat liver microsomes assessed as N,N-diethyl-2-(2-(4-(2-fluoroethoxy)phenyl)-6-hydroxy-5,7-dimethylpyrazolo[1,5-a]pyrimidin-3-yl)acetamide level after 15 to 60 mins by LC-MS/MS analysis; assay type: ADME
Procedure, shortened: (§1)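 Liver microsomes (rat, baboon, or pooled human from 10 donors), 1 mg protein/mL, with DPA-714 100 µM in 0.1 M potassium phosphate, pH 7.4. Preincubated 2 min at 37°C, then started with NADPH-generating system. Run 15, 30 and 60 min; rates from 30 min. Stopped with acetonitrile, filtered, analysed by LC-MS-MS. Rates in nmol/mg/min; mean ± sd of 5 duplicate experiments.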

Liver microsome [5] = test: Drug metabolism in Sprague-Dawley rat liver microsomes assessed as N,N-diethyl-2-(2-(4-(2-fluoroethoxy)phenyl)-5-(hydroxymethyl)-7-methylpyrazolo[1,5-a]pyrimidin-3-yl)acetamide level after 15 to 60 mins by LC-MS/MS analysis; assay type: ADME
Procedure, shortened: as §1

Liver microsome [6] = test: Drug metabolism in human liver microsomes assessed as N,N-diethyl-2-(2-(4-(2-fluoroethoxy)phenyl)-7-(hydroxymethyl)-5-methylpyrazolo[1,5-a]pyrimidin-3-yl)acetamide level after 15 to 60 mins by LC-MS/MS analysis; assay type: ADME
Procedure, shortened: as §1

Liver microsome [7] = test: Drug metabolism in Sprague-Dawley rat liver microsomes assessed as N-ethyl-2-(2-(4-(2-fluoroethoxy)phenyl)-5-(hydroxymethyl)-7-methylpyrazolo[1,5-a]pyrimidin-3-yl)acetamide level after 15 to 60 mins by LC-MS/MS analysis; assay type: ADME
Procedure, shortened: as §1

[8] = Drug metabolism in baboon liver microsomes assessed as N,N-diethyl-2-(2-(4-(2-fluoroethoxy)phenyl)-7-(hydroxymethyl)-5-methylpyrazolo[1,5-a]pyrimidin-3-yl)acetamide level after 15 to 60 mins by LC-MS/MS analysis; assay type: ADME; conditions: papio anubis
Procedure, shortened: as §1

Liver microsome [9] = test: Drug metabolism in Sprague-Dawley rat liver microsomes assessed as N,N-diethyl-2-(2-(4-hydroxyphenyl)-5,7-dimethylpyrazolo[1,5-a]pyrimidin-3-yl)acetamide level after 15 to 60 mins by LC-MS/MS analysis; assay type: ADME
Procedure, shortened: as §1

Liver microsome [10] = test: Drug metabolism in Sprague-Dawley rat liver microsomes assessed as N,N-diethyl-2-(2-(4-(2-fluoroethoxy)phenyl)-7-(hydroxymethyl)-5-methylpyrazolo[1,5-a]pyrimidin-3-yl)acetamide level after 15 to 60 mins by LC-MS/MS analysis; assay type: ADME
Procedure, shortened: as §1

[11] = Drug metabolism in baboon liver microsomes assessed as N,N-diethyl-2-(2-(4-hydroxyphenyl)-5,7-dimethylpyrazolo[1,5-a]pyrimidin-3-yl)acetamide level after 15 to 60 mins by LC-MS/MS analysis; assay type: ADME; conditions: papio anubis
Procedure, shortened: as §1

Liver microsome [12] = test: Drug metabolism in Sprague-Dawley rat liver microsomes assessed as N-ethyl-2-(2-(4-(2-fluoroethoxy)phenyl)-5,7-dimethylpyrazolo[1,5-a]pyrimidin-3-yl)acetamide level after 15 to 60 mins by LC-MS/MS analysis; assay type: ADME
Procedure, shortened: as §1

Liver microsome [13] = test: Drug metabolism in Sprague-Dawley rat liver microsomes assessed as N,N-diethyl-2-(2-(4-(2-fluoroethoxy)phenyl)-5,7-bis(hydroxymethyl)pyrazolo[1,5-a]pyrimidin-3-yl)acetamide level after 15 to 60 mins by LC-MS/MS analysis; assay type: ADME
Procedure, shortened: as §1

Liver microsome [14] = test: Drug metabolism in human liver microsomes assessed as N-ethyl-2-(2-(4-(2-fluoroethoxy)phenyl)-5,7-dimethylpyrazolo[1,5-a]pyrimidin-3-yl)acetamide level after 15 to 60 mins by LC-MS/MS analysis; assay type: ADME
Procedure, shortened: as §1

CCN(CC)C(=O)Cc1c(-c2ccc(OCCF)cc2)nn2c(C)c(O)c(C)nc12
Drug metabolism (Liver microsome [1]): metabolite_detected | Retention_time [2]: 16.43 min

CCNC(=O)Cc1c(-c2ccc(OCC[18F])cc2)nn2c(C)cc(CO)nc12
Retention_time [3]: 7.25 min

CCN(CC)C(=O)Cc1c(-c2ccc(OCCF)cc2)nn2c(C)cc(CO)nc12
Drug metabolism (Liver microsome [1]): metabolite_detected | Retention_time [2]: 16.87 min

CCN(CC)C(=O)Cc1c(-c2ccc(OCCF)cc2)nn2c(C)cc(C)nc12 [DPA-714]
Drug metabolism (Liver microsome [4]): metabolite_detected | Drug metabolism (Liver microsome [5]): 0.89 nmol/mg/min | Drug metabolism (Liver microsome [6]): 0.57 nmol/mg/min | Drug metabolism (Liver microsome [7]): metabolite_detected | Drug metabolism [8]: 0.46 nmol/mg/min | Drug metabolism (Liver microsome [9]): metabolite_detected | Drug metabolism (Liver microsome [10]): metabolite_detected | Drug metabolism [11]: 0.64 nmol/mg/min | Drug metabolism (Liver microsome [12]): 0.82 nmol/mg/min | Drug metabolism (Liver microsome [13]): metabolite_detected | Drug metabolism (Liver microsome [14]): 0.45 nmol/mg/min

CCNC(=O)Cc1c(-c2ccc(OCCF)cc2)nn2c(C)cc(C)nc12
Drug metabolism (Liver microsome [1]): metabolite_detected | Retention_time [2]: 16.1 min

CCN(CC)C(=O)Cc1c(-c2ccc(O)cc2)nn2c(C)cc(C)nc12
Drug metabolism (Liver microsome [1]): metabolite_detected | Retention_time [2]: 15.05 min
